Columns and labels:
Format in all cases: functional
M14 = assay: Growth inhibition of human M14 cells assessed as cell growth at 10 uM after 48 hrs by sulforhodamine B assay; conditions: M14, 48 h, read-out: Activity
Outline: (§1)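 NCI-60 single-dose screen at 10 µM: cells in RPMI 1640 with 5% FBS, preincubated 24 h, then exposed 48 h at 37 °C. TCA fixation (16% final for suspension cells), SRB staining, absorbance 515 nm. Percent growth relative to time-zero and untreated control plates; negative values indicate cell kill.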

NCI-H23 = assay: Growth inhibition of human NCI-H23 cells after 48 hrs by sulforhodamine B assay; conditions: NCI-H23, 48 h
Outline: (§2)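 NCI-60 panel cells grown in RPMI 1640 with 5% FBS and 2 mM L-glutamine, seeded at 5000–40,000 cells/well and preincubated 24 h. Five 10-fold dilutions (0.001–100 µM) from DMSO stocks were added for 48 h at 37 °C. Adherent cells were fixed with cold TCA (10% final) for 60 min at 4 °C, stained with 0.4% SRB, and read at 515 nm. GI50 was set where 100×(T−T0)/(C−T0)=50.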

[1] = Growth inhibition of human NCI-ADR-RES cells after 48 hrs by sulforhodamine B assay; outline: as §2
OVCAR-5 [2] = assay: Growth inhibition of human OVCAR5 cells after 48 hrs by sulforhodamine B assay; conditions: OVCAR-5, 48 h; outline: as §2
OVCAR-4 = assay: Growth inhibition of human OVCAR4 cells assessed as cell growth at 10 uM after 48 hrs by sulforhodamine B assay; conditions: OVCAR-4, 48 h, read-out: Activity
Outline: (§3)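 Single-dose NCI-60 screen: adherent cells in RPMI 1640 with 5% FBS were exposed to 10 µM for 48 h at 37 °C after a 24 h preincubation. They were fixed in situ with cold TCA (10% final), stained with 0.4% SRB in 1% acetic acid, solubilized in 10 mM Tris base, and read at 515 nm. Percent growth was taken relative to time-zero and control plates.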

Malme-3M = assay: Growth inhibition of human MALME-3M cells after 48 hrs by sulforhodamine B assay; outline: as §2
[3] = Growth inhibition of human HCC2998 cells after 48 hrs by sulforhodamine B assay; conditions: HCC 2998, 48 h
Outline: (§4)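 NCI-60 screen: cells in RPMI 1640 with 5% FBS and 2 mM glutamine, 5000–40,000 cells/well, preincubated 24 h. Five concentrations (10-fold dilutions; 100 to 0.001 µM) applied for 48 h at 37 °C. TCA fixation, SRB stain, absorbance at 515 nm. Time-zero plates included; GI50 where 100×(T−T0)/(C−T0)=50.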

HL-60(TB) = assay: Growth inhibition of human HL-60(TB) cells after 48 hrs by sulforhodamine B assay; conditions: HL-60, 48 h
Outline: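 HL-60(TB) cells (suspension) grown in RPMI 1640 with 5% FBS and 2 mM L-glutamine. They were plated and preincubated for 24 h, with T0 plates fixed at that point. Drug was given at five 10-fold dilutions for 48 h at 37 °C. Settled cells were fixed with TCA (16% final), stained with 0.4% SRB in 1% acetic acid and read at 515 nm. GI50 was taken where 100×(T−T0)/(C−T0)=50.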

[4] = Growth inhibition of human Hs 578T cells after 48 hrs by sulforhodamine B assay; outline: as §4
HCT-15 = assay: Growth inhibition of human HCT15 cells assessed as cell growth at 10 uM after 48 hrs by sulforhodamine B assay; conditions: HCT-15, 48 h, read-out: Activity; outline: as §1
SK-OV-3 = assay: Growth inhibition of human SKOV3 cells after 48 hrs by sulforhodamine B assay; conditions: SK-OV-3, 48 h
Outline: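 NCI-60 five-dose screen. Cells were grown in RPMI 1640 with 5% FBS and 2 mM L-glutamine, plated at 5000–40,000 cells/well and incubated 24 h before dosing, with T0 plates TCA-fixed. DMSO stocks were diluted to doses of […] and exposed 48 h at 37 °C, 5% CO2. Cells were fixed with cold TCA (final 10%, 60 min, 4 °C), stained with 0.4% SRB in 1% acetic acid for 10 min, solubilized in 10 mM trizma base and read at 515 nm. GI50 is where 100×(T−T0)/(C−T0)=50.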

[5] = Growth inhibition of human NCI-ADR-RES cells assessed as cell growth at 10 uM after 48 hrs by sulforhodamine B assay; conditions: read-out: Activity; outline: as §3
OVCAR-5 [6] = assay: Growth inhibition of human OVCAR5 cells assessed as cell growth at 10 uM after 48 hrs by sulforhodamine B assay; conditions: OVCAR-5, 48 h, read-out: Activity; outline: as §3
NCI-H460 = assay: Growth inhibition of human NCI-H460 cells assessed as cell growth at 10 uM after 48 hrs by sulforhodamine B assay; conditions: NCI-H460, 48 h, read-out: Activity; outline: as §3
SK-MEL-2 = assay: Growth inhibition of human SK-MEL-2 cells after 48 hrs by sulforhodamine B assay; conditions: SK-MEL-2, 48 h; outline: as §2
HT-29 = assay: Growth inhibition of human HT-29 cells assessed as cell growth at 10 uM after 48 hrs by sulforhodamine B assay; conditions: HT-29, 48 h, read-out: Activity; outline: as §1
SNB-19 = assay: Growth inhibition of human SNB19 cells assessed as cell growth at 10 uM after 48 hrs by sulforhodamine B assay; conditions: SNB-19, 48 h, read-out: Activity
Outline: (§5)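 Single-dose NCI-60 test at 10 µM. Cells were grown in RPMI 1640 with 5% FBS and 2 mM L-glutamine, preincubated 24 h, with T0 plates TCA-fixed. Exposure was 48 h at 37 °C, 5% CO2. Cells were fixed with cold TCA (final 10%, 4 °C, 60 min), stained with SRB and read at 515 nm. Percent growth was taken relative to T0 and untreated control; negative values denote cell kill.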

DU-145 = assay: Growth inhibition of human DU145 cells after 48 hrs by sulforhodamine B assay; conditions: DU-145, 48 h; outline: as §4
A549 = assay: Growth inhibition of human A549/ATCC cells after 48 hrs by sulforhodamine B assay; conditions: A549, 48 h; outline: as §4
T47D = assay: Growth inhibition of human T47D cells assessed as cell growth at 10 uM after 48 hrs by sulforhodamine B assay; conditions: read-out: Activity; outline: as §5
[7] = Growth inhibition of human EKVX cells after 48 hrs by sulforhodamine B assay; outline: as §4
MCF7 = assay: Growth inhibition of human MCF7 cells assessed as cell growth at 10 uM after 48 hrs by sulforhodamine B assay; conditions: MCF7, 48 h, read-out: Activity; outline: as §3
SR = assay: Growth inhibition of human SR cells assessed as cell growth at 10 uM after 48 hrs by sulforhodamine B assay; conditions: read-out: Activity
Outline: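 Suspension line in RPMI 1640 with 5% FBS, single 10 µM dose for 48 h. Settled cells were fixed with TCA (final 16%), then SRB-stained and read at 515 nm. Percent growth was taken versus T0 and control; negative values denote cytotoxicity.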

MDA-MB-435 = assay: Growth inhibition of human MDA-MB-435 cells assessed as cell growth at 10 uM after 48 hrs by sulforhodamine B assay; conditions: MDA-MB-435, 48 h, read-out: Activity; outline: as §3

| Compound | growth at 10 µM (M14) | growth at 10 µM (OVCAR-4) | growth at 10 µM (HCT-15) | growth at 10 µM [5] | growth at 10 µM (OVCAR-5 [6]) | growth at 10 µM (NCI-H460) | growth at 10 µM (HT-29) | growth at 10 µM (SNB-19) | growth at 10 µM (T47D) | growth at 10 µM (MCF7) | growth at 10 µM (SR) | growth at 10 µM (MDA-MB-435) | also measured |
| --- | --- | --- | --- | --- | --- | --- | --- | --- | --- | --- | --- | --- | --- |
| CC(C)=CCC/C(C)=C/CC/C(C)=C/CC[C@]1(C)CCc2c3c(c(C)c(C)c2O1)OCN(CCCCCO)C3 | 107% | 93.1% | 105% | 82.5% | 94.4% | -49.6% | 55.1% | 86.5% | 94.4% | 24.3% | -44.4% | 35.5% | GI50 (NCI-H23): 6.67 µM; GI50 [1]: 5.89 µM; GI50 (OVCAR-5 [2]): 5.93 µM; GI50 (Malme-3M): 6.9 µM; GI50 [3]: 2.53 µM; GI50 (HL-60(TB)): 6.26 µM; GI50 [4]: 7.26 µM; GI50 (SK-OV-3): 6.85 µM; GI50 (SK-MEL-2): 7.47 µM; GI50 (DU-145): 6.28 µM; GI50 (A549): 6.19 µM; GI50 [7]: 6.08 µM |
| COc1ccc(CCNCc2c(O)c(C)c(C)c3c2CC[C@@](C)(CC/C=C(\C)CC/C=C(\C)CCC=C(C)C)O3)cc1OC | 90.4% | 84% | 104% | 91.4% | 104% | 73.4% | 45.8% | 89.6% | 83.2% | 29.3% | 7.87% | 57.5% | – |
| CC(C)=CCC/C(C)=C/CC/C(C)=C/CC[C@]1(C)CCc2c3c(cc(C)c2O1)OCN(CCCCCCCCCCO)C3 | 94.9% | 92.1% | 96.9% | 99.9% | 105% | 91.6% | 48.3% | 98.9% | 86.1% | 59.2% | 3.3% | 101% | – |
| COc1ccc(CCN2COc3c(C)c(C)c4c(c3C2)CC[C@@](C)(CC/C=C(\C)CC/C=C(\C)CCC=C(C)C)O4)cc1OC | 101% | 98.4% | 102% | 101% | 101% | 103% | 91.7% | 104% | 98% | 77.5% | 54.6% | 90.7% | – |
| CC(C)=CCC/C(C)=C/CC/C(C)=C/CC[C@]1(C)CCc2c(CNCCc3ccc(O)cc3)c(O)c(C)c(C)c2O1 | 102% | 91% | 106% | 95% | 113% | 92.3% | 95.5% | 99.8% | 99.1% | 36.9% | 18.5% | 81.3% | – |
| CC(C)=CCC/C(C)=C/CC/C(C)=C/CC[C@]1(C)CCc2c3c(c(C)c(C)c2O1)OCN(CCc1ccc(O)cc1)C3 | 97.6% | 81.4% | 102% | 83.6% | 111% | 62.4% | 84.5% | 94.1% | 93.7% | 16.9% | 16.3% | 54.5% | – |
| CC(C)=CCC/C(C)=C/CC/C(C)=C/CC[C@]1(C)CCc2c3c(c(C)c(C)c2O1)OCN(CCCCCCCCCCO)C3 | 101% | 105% | 91.1% | 99.2% | 106% | 75.5% | 90% | 95.7% | 85.2% | 93.4% | 51.9% | 98.3% | – |
| CC(C)=CCC/C(C)=C/CC/C(C)=C/CC[C@]1(C)CCc2c3c(cc(C)c2O1)OCN(CCCCCCCCCCCCO)C3 | 90.9% | 77.5% | 82.9% | 79.9% | 102% | 48.2% | 49.5% | 92.7% | 78.5% | 26.3% | -19.6% | 71.5% | – |
| CC(C)=CCC/C(C)=C/CC/C(C)=C/CC[C@]1(C)CCc2c3c(c(C)c(C)c2O1)OCN(CCCCCCCCCCCCO)C3 | 113% | 107% | 100% | 97.9% | 114% | 103% | 84.4% | 104% | 95.8% | 100% | 67.2% | 100% | – |
| CC(C)=CCC/C(C)=C/CC/C(C)=C/CC[C@]1(C)CCc2c3c(c(C)c(C)c2O1)OCN(CCCCO)C3 | 65.4% | 77.5% | – | 57.5% | 83.1% | 4.31% | 54.4% | 71.3% | 59.1% | 10.1% | -11.1% | 53.9% | GI50 (NCI-H23): > 10 µM; GI50 [1]: > 10 µM; GI50 (OVCAR-5 [2]): > 10 µM; GI50 (Malme-3M): > 10 µM; GI50 [3]: 1.84 µM; GI50 (HL-60(TB)): 3.86 µM; GI50 [4]: > 10 µM; GI50 (SK-OV-3): 5.41 µM; GI50 (SK-MEL-2): > 10 µM; GI50 (DU-145): 6.55 µM; GI50 (A549): 3.3 µM; GI50 [7]: > 10 µM |
| CC(C)=CCC/C(C)=C/CC/C(C)=C/CC[C@]1(C)CCc2cc(O)c(C)c(C)c2O1 [GAMMA-TOCOTRIENOL] | 109% | 102% | 102% | 96.9% | 114% | 105% | 96.1% | 114% | 82.5% | 84.1% | 85.5% | 102% | – |

From ChEMBL document CHEMBL2380254, “Optimization of tocotrienols as antiproliferative and antimigratory leads” (Eur J Med Chem, 2013)
